Test results: ChEMBL document CHEMBL1146598, “Synthesis and structure-activity relationship of mannose-based peptidomimetics selectively blocking integrin alpha4beta7 binding to mucosal addressin cell adhesion molecule-1” (J Med Chem, 2003)
pIC50: −log10 of the molar value.

Legend:
[1] = In vitro inhibition of 38-beta7 (alpha4-beta7) cell adhesion to mucosal addressin cell adhesion molecule-1.; format: functional
Summary of the method: (§1)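 38C13β7 lymphoma cells (α4β7+) labelled with H33342 dye (6 µg/mL), 8 × 10^5 cells/mL in adhesion buffer (Click's RPMI, 1% BSA, 1.0 mM Ca2+/Mg2+). Cells are preincubated with compound 10 min at 37 °C, then adhere 30 min at 37 °C to plates carrying anti-human-IgG-captured MAdCAM-1-IgG from 293T supernatant. Nonadherent cells are removed by inverse centrifugation (50 g, 10 min); readout is fluorimetry; IC50 from curves.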

[2] = target: Integrin alpha-4/beta-1 (Homo sapiens) (UniProt P05556+P13612); experiment: In vitro inhibition of Jurkat cell (alpha4-beta1) cell adhesion to vascular cell adhesion molecule-1.; format: functional, cell-based
Summary of the method: (§2)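 Jurkat cells (α4β1+, α4β7−) are Hoechst H33342-labelled (6 µg/mL), then preincubated with compound 10 min at 37 °C at 8 × 10^5 cells/mL. Adhesion runs 30 min at 37 °C to VCAM-IgG (293T transfectant supernatant) captured on donkey anti-human IgG, in RPMI/1% BSA/1 mM Ca2+, Mg2+. Unbound cells are spun off inverted (50 g, 10 min); adhesion is read by fluorescence; IC50 from curves.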

[3] = target: T1, Integrin beta-7 (Homo sapiens, UniProt P13612+P26010); experiment: Inhibition of alpha4-beta7 interaction to mucosal addressin cell adhesion molecule-1 (MAdCAM-1) was determined; format: functional; summary of the method: as §1
T1 sequence (P26010 whole entry): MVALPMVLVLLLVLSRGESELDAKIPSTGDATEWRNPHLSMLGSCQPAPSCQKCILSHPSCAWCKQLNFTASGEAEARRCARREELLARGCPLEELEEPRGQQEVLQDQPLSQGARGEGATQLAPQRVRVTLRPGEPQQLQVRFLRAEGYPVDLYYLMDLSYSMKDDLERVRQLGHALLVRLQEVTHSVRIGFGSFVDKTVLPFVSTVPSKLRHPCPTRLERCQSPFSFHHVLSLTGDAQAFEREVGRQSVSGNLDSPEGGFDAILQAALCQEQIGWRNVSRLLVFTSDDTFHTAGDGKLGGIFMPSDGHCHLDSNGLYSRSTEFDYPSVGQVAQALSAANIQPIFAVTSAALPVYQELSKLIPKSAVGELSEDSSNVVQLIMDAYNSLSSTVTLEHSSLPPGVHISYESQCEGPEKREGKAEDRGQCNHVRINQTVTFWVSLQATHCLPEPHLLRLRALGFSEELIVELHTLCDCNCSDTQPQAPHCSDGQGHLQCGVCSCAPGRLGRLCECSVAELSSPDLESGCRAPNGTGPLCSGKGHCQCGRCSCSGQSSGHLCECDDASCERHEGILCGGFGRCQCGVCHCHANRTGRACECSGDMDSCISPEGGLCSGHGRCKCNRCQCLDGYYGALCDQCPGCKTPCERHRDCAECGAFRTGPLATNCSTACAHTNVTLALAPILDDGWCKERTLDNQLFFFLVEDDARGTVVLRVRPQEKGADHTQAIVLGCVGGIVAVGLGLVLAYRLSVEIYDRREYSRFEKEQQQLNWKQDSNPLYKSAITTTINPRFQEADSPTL

[4] = target: Integrin beta-1 (Homo sapiens, UniProt P05556); experiment: Inhibition of alpha4-beta1 interaction to vascular cell adhesion molecule-1 (VCAM-1) was determined; format: functional; summary of the method: as §2
Sequence of Integrin beta-1 (P05556 whole entry): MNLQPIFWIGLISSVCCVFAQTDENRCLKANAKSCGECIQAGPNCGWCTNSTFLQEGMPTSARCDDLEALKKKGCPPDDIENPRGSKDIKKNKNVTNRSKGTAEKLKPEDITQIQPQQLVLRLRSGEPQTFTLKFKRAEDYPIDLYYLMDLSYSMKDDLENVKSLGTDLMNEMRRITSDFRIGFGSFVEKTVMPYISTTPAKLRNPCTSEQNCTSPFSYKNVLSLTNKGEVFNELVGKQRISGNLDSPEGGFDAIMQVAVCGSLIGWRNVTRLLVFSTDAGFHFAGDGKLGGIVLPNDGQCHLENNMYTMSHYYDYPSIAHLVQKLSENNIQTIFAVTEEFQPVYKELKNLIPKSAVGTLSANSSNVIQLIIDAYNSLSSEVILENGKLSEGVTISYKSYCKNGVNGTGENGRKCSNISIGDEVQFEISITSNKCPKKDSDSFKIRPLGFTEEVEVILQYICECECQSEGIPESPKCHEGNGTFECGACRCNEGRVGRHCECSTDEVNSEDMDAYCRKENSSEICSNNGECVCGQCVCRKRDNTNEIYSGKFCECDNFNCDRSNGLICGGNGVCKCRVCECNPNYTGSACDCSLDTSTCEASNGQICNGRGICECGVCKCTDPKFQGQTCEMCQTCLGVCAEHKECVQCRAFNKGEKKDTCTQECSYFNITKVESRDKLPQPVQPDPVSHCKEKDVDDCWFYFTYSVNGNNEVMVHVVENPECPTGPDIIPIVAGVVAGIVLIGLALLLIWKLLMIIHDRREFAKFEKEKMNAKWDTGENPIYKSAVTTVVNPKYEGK

**Q.** What does the source list for `COC1C(COCC(C)C)O[C@@H](OCC(=O)O)C(OCc2ccccc2)[C@H]1OC` (stereo not given in full)?
**A.** Adhesion [1]: 100%; Adhesion [2]: 86%

**Q.** For `COC12CCCC[C@]1(OC)O[C@H]1C(O2)C(COC(C)C)O[C@@H](OCC(=O)O)[C@@H]1OCc1ccccc1` (stereo in doubt; form 1) [listing 1 of 2 here], which Adhesion [1] is on record?
**A.** Its Adhesion is 100%.

**Q.** Which Adhesion [1] does the source give for `COC1C(CC(C)C)O[C@@H](OCC(=O)O)[C@H](OCc2ccccc2)[C@H]1OC` (stereo not given in full) here?
**A.** The Adhesion was 100%.

**Q.** What about the Adhesion [2] of the same molecule?
**A.** The Adhesion was 100%.

**Q.** With `CO[C@]12CCCC[C@@]1(OC)OC1[C@H](COCC(C)C)O[C@@H](OCC(=O)O)[C@H](OCc3ccccc3)[C@H]1O2` (stereo in doubt; form 1) [listing 1 of 2 here] as the molecule, how does the Adhesion [2] read?
**A.** The Adhesion was 89%.

**Q.** Which Adhesion [2] does the source give for `CC[C@H](C)[C@@H]1NC(=O)[C@@H](CCC(N)=O)NC(=O)[C@H](N)CSSC[C@H](C(=O)O)NC(=O)[C@H]2CCCN2C(=O)[C@H](CO)NC(=O)[C@@H](CC(=O)O)NC1=O` here?
**A.** The Adhesion was 52%.

**Q.** With `COC1C(COC(C)C)O[C@@H](OCC(=O)O)C(OCCO)[C@H]1OC` (stereo not given in full) as the molecule, how does the Adhesion [1] read?
**A.** Its Adhesion is 100%.

**Q.** What about the Adhesion [2] of the same molecule?
**A.** Its Adhesion is 100%.

**Q.** What does the source list for `CO[C@@]12O[C@H]3[C@H](O[C@@]1(OC)c1ccccc1-c1ccccc12)[C@@H](COCC(C)C)OC(OCC(=O)O)[C@H]3OCCO` (stereo not given in full)?
**A.** Adhesion [1]: 76%; Adhesion [2]: 81%

**Q.** For `CO[C@]12CCCC[C@@]1(OC)OC1[C@H](COCC(C)C)O[C@@H](OCC(=O)O)[C@H](OCc3ccccc3)[C@H]1O2` (stereo in doubt; form 2) [listing 1 of 2 here], which Adhesion [1] is on record?
**A.** Its Adhesion is 15%.

**Q.** And the pIC50 [3]?
**A.** The pIC50 was 3.38.

**Q.** With `COC1C(COCC(C)C)O[C@@H](OCC(=O)O)[C@H](OCc2ccccc2)[C@H]1OC` (stereo not given in full) as the molecule, how does the Adhesion [1] read?
**A.** Its Adhesion is 100%.

**Q.** And the Adhesion [2]?
**A.** Its Adhesion is 100%.

**Q.** Which Adhesion [1] does the source give for `COC1C(COC(C)C)O[C@@H](OCC(=O)O)C(OCc2ccccc2)[C@H]1OC` (stereo not given in full) here?
**A.** The Adhesion was 100%.

**Q.** What about the Adhesion [2] of the same molecule?
**A.** The Adhesion was 86%.

**Q.** What does the source list for `COC1C(COCC(C)C)O[C@@H](OCC(=O)O)[C@H](OCCO)[C@H]1OC` (stereo not given in full)?
**A.** Adhesion [1]: 100%; Adhesion [2]: 100%

**Q.** For `COC1C(COC(C)C)O[C@@H](OCC(=O)O)[C@H](OCCO)[C@H]1OC` (stereo not given in full), which Adhesion [1] is on record?
**A.** The Adhesion was 100%.

**Q.** And the Adhesion [2]?
**A.** Its Adhesion is 98%.

**Q.** For `COC12CCCC[C@]1(OC)O[C@H]1C(O2)C(COC(C)C)O[C@@H](OCC(=O)O)[C@@H]1OCc1ccccc1` (stereo in doubt; form 2) [listing 1 of 2 here], which Adhesion [2] is on record?
**A.** The Adhesion was 100%.

**Q.** What does the source list for `COC1C(CCC(C)C)O[C@@H](OCC(=O)O)[C@H](OCc2ccccc2)[C@H]1OC` (stereo not given in full)?
**A.** Adhesion [1]: 100%; Adhesion [2]: 97%

**Q.** With `CO[C@@]12O[C@@H]3[C@H](OCCO)[C@H](OCC(=O)O)O[C@H](COCC(C)C)[C@H]3O[C@@]1(OC)c1ccccc1-c1ccccc12` as the molecule, how does the Adhesion [1] read?
**A.** The Adhesion was 80%.

**Q.** What about the Adhesion [2] of the same molecule?
**A.** The Adhesion was 82%.

**Q.** For `COC1C(COC(C)C)O[C@@H](OCC(=O)O)[C@H](OCc2ccccc2)[C@H]1OC` (stereo not given in full), which Adhesion [1] is on record?
**A.** Its Adhesion is 100%.

**Q.** What about the Adhesion [2] of the same molecule?
**A.** The Adhesion was 92%.

**Q.** For `COC12CCCC[C@]1(OC)O[C@H]1C(O2)C(COC(C)C)O[C@@H](OCC(=O)O)[C@@H]1OCc1ccccc1` (stereo in doubt; form 2) [listing 2 of 2 here], which Adhesion [1] is on record?
**A.** Its Adhesion is 76%.

**Q.** With `CC(C)C[C@H](NC(=O)c1cc2ccccc2cn1)C(=O)N[C@@H](CC(=O)O)C(=O)N[C@H](C(N)=O)[C@@H](C)O` as the molecule, how does the Adhesion [1] read?
**A.** The Adhesion was 10%.

**Q.** What about the pIC50 [3] of the same molecule?
**A.** The pIC50 was 3.55.

**Q.** What about the Adhesion [2] of the same molecule?
**A.** Its Adhesion is 10%.

**Q.** With `COC1C(CCC(C)C)O[C@@H](OCC(=O)O)C(OCc2ccccc2)[C@H]1OC` (stereo not given in full) as the molecule, how does the Adhesion [1] read?
**A.** Its Adhesion is 100%.

**Q.** What about the Adhesion [2] of the same molecule?
**A.** Its Adhesion is 100%.

**Q.** Which results are given for `COC1C(CC(C)C)O[C@@H](OCC(=O)O)C(OCc2ccccc2)[C@H]1OC` (stereo not given in full)?
**A.** Adhesion [1]: 100%; Adhesion [2]: 100%

**Q.** With `CO[C@]12CCCC[C@@]1(OC)OC1[C@H](COCC(C)C)O[C@@H](OCC(=O)O)[C@H](OCc3ccccc3)[C@H]1O2` (stereo in doubt; form 1) [listing 2 of 2 here] as the molecule, how does the Adhesion [1] read?
**A.** Its Adhesion is 90%.

**Q.** For `COC12CCCC[C@]1(OC)O[C@H]1C(O2)C(COC(C)C)O[C@@H](OCC(=O)O)[C@@H]1OCc1ccccc1` (stereo in doubt; form 1) [listing 2 of 2 here], which Adhesion [2] is on record?
**A.** Its Adhesion is 100%.

**Q.** For `CO[C@]12CCCC[C@@]1(OC)OC1[C@H](COCC(C)C)O[C@@H](OCC(=O)O)[C@H](OCc3ccccc3)[C@H]1O2` (stereo in doubt; form 2) [listing 2 of 2 here], which Adhesion [2] is on record?
**A.** Its Adhesion is 77%.

**Q.** With `CC[C@H](C)[C@@H]1NC(=O)[C@H](CCC(N)=O)NC(=O)[C@@H](N)CSSC[C@@H](C(=O)O)NC(=O)[C@@H]2CCCN2C(=O)[C@H](CO)NC(=O)[C@H](CC(=O)O)NC1=O` as the molecule, how does the pIC50 [4] read?
**A.** Its pIC50 is 2.84.
